{"data": "Measurements from different studies", "target": "Beta-adrenergic receptor kinase 1 (GRK2, Homo sapiens, UniProt P25098)", "Residues used in one study (P25098 1-689)": "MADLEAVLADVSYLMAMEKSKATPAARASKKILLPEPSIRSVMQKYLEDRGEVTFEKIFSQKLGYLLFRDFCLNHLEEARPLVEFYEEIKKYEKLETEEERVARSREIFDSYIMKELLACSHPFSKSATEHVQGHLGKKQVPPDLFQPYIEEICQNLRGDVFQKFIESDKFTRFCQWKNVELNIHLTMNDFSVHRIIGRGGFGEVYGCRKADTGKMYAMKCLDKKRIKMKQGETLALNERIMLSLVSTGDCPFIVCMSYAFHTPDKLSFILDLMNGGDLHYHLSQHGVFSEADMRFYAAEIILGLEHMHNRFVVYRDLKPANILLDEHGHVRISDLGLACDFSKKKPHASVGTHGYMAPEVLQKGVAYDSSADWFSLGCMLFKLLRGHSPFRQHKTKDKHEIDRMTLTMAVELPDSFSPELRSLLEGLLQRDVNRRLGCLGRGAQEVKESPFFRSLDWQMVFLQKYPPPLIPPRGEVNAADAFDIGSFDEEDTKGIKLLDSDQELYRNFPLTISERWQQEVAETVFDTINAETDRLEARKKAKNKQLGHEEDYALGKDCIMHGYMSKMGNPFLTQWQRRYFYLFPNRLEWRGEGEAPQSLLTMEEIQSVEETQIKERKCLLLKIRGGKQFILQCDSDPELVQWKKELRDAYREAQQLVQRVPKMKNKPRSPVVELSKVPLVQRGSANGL", "note": "Protocols differ between the studies behind these lines."}
{"SMILES": "CO[C@H]1CC[C@H](CNc2ccc(S(=O)(=O)NC(=O)c3ccc(N4CCN(CC5=C(c6ccc(Cl)cc6)CC(C)(C)CC5)CC4)cc3Oc3cnc4[nH]ccc4c3)cc2[N+](=O)[O-])CC1", "read-out": "cell-free assay", "method": "competition with immobilised ligand", "concentration": "1 µM", "remaining binding [%]": 85}
{"SMILES": "Cc1cnc(Nc2ccc(C(=O)N3CCC(N4CCCC4)CC3)cc2)nc1-c1cc2ccccc2s1", "read-out": "binding", "method": "competition with immobilised ligand", "concentration": "1 µM", "remaining binding [%]": 56}
{"SMILES": "CNC(=O)[C@@H]1CC[C@@H](n2c(-c3ccc4cnccc4c3)nc3ccc(C(=O)NCc4cccc(C(N)=O)c4)cc32)C1", "read-out": "binding", "method": "competition with immobilised ligand", "concentration": "1 µM", "remaining binding [%]": 92}
{"SMILES": "Cc1nc(Cc2cccc(C(F)(F)F)c2)sc1-c1ccc(C(N)=O)nc1", "read-out": "cell-free assay", "method": "competition with immobilised ligand", "concentration": "1 µM", "remaining binding [%]": 100}
{"SMILES": "C=CC(=O)N1CCC(C(=O)NCC(=O)N2CCN(c3nc(-c4cnc(N)nc4C(F)F)nc(N4CCOCC4)n3)CC2)CC1", "read-out": "binding", "method": "competition with immobilised ligand", "concentration": "1 µM", "remaining binding [%]": 100}
{"SMILES": "O=C(NCCCN1CCOCC1)c1ccc(Nc2nccc(-c3cc4ccccc4s3)n2)cc1", "read-out": "binding", "method": "competition with immobilised ligand", "concentration": "1 µM", "remaining binding [%]": 65}
{"SMILES": "CN(C)c1nccc(-c2cnn3ncccc23)n1", "read-out": "binding", "method": "competition with immobilised ligand", "concentration": "1 µM", "remaining binding [%]": 74}
{"SMILES": "Nc1ncc2c(n1)-c1c([nH]c3ccc(C#CC4CC4)cc13)CCCC2", "read-out": "binding", "method": "competition with immobilised ligand", "concentration": "1 µM", "remaining binding [%]": 87}
{"SMILES": "C[C@H]1CCN(c2nccc(-c3cnn4ncccc34)n2)C1", "read-out": "binding", "method": "competition with immobilised ligand", "concentration": "1 µM", "remaining binding [%]": 50}
{"SMILES": "COc1ncc2cc3ccccc3nc2c1C#N", "read-out": "cell-free assay", "method": "competition with immobilised ligand", "concentration": "5 µM", "remaining binding [%]": 100}
{"SMILES": "CNCc1ccccc1-c1csc([C@@H](C)Nc2nc(C)nc3cc(OC)c(OC)cc23)c1", "read-out": "cell-free assay", "method": "competition with immobilised ligand", "concentration": "1 µM", "remaining binding [%]": 86}
{"SMILES": "CN(C)c1ncc(F)c(-c2cnn3ncccc23)n1", "read-out": "binding", "method": "competition with immobilised ligand", "concentration": "1 µM", "remaining binding [%]": 88}
{"SMILES": "O=C(NCC1CCOCC1)c1n[nH]cc1NC(=O)c1c(F)cccc1F", "read-out": "binding", "method": "competition with immobilised ligand", "concentration": "1 µM", "remaining binding [%]": 71}
{"SMILES": "F[C@@H]1CCN(c2nccc(-c3cnn4ncccc34)n2)C1", "read-out": "binding", "concentration": "1 µM", "remaining binding [%]": 54}
{"SMILES": "Cc1c(NC(=O)c2cc(C(N)=O)nc3cc(F)ccc23)c(C(F)(F)F)nn1Cc1ccc(C(C)(C)C)cc1", "read-out": "cell-free assay", "method": "competition with immobilised ligand", "concentration": "1 µM", "remaining binding [%]": 100}
{"SMILES": "O=C(c1ccc(Nc2ncc(Cl)c(-c3ccc(Cl)s3)n2)cc1)N1CCC(N2CCCC2)CC1", "read-out": "binding", "method": "competition with immobilised ligand", "concentration": "1 µM", "remaining binding [%]": 98}
{"SMILES": "c1cnn2ncc(-c3ccnc(N4CCC45COC5)n3)c2c1", "read-out": "binding", "method": "competition with immobilised ligand", "concentration": "1 µM", "remaining binding [%]": 48}
{"SMILES": "Cc1nc(C2CCN(C(=O)c3ccc(OC(F)(F)F)cc3N)CC2)c2ncc(N3CCN(C)CC3)cc2n1", "read-out": "cell-free assay", "method": "competition with immobilised ligand", "concentration": "1 µM", "remaining binding [%]": 92}
{"SMILES": "CN(C)c1nccc(-c2cnc3ncccn23)n1", "read-out": "binding", "method": "competition with immobilised ligand", "concentration": "1 µM", "remaining binding [%]": 92}
{"SMILES": "Cc1c(C(=O)O)cc(-c2ccc(C3CCNCC3)cc2)c2ccc(-c3ccc(C(F)(F)F)cc3)cc12", "read-out": "binding", "method": "competition with immobilised ligand", "concentration": "1 µM", "remaining binding [%]": 100}
